The list is not random: actives were taken first. Their share in the collection is about 3.5%.
Cneo AK release = causes C. neoformans cell lysis | lysis activity, % at 15 µM | actives 0.2% (n = 360,000) | adenylate kinase release luminescence, 4 h; normalised: neutral wells 0, clomiphene wells 100;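 active means mean lysis activity across replicates of at least 80%, whatever share of replicates individually reach that level; inactive means mean lysis activity below 80%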
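Assay system: C. neoformans cells. Amount: yeast cell density of 5 × 10^6 cells/mL. Technique: AK luminescence. Buffer or medium: YPD. Times: static 4 h at 37 °C with compound, 1 h detection. Dosing: single-point compound dose. Read-out: lysis from increased AK signal.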
Env fusion inh = HIV envelope-mediated fusion inhibition | HeLa-JRFL Env/CEM21 cell fusion, luciferase | inhibition, % at 12.3 µM | actives 1.1% (n = 360,000);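 active means mean replicate inhibition score of at least 50 and every replicate individually at or above 50; inconclusive means only one of the two criteria met; inactive means mean below 50 and not all replicates reaching 50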;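 further: 0% = plate neutral controls and 100% = maraviroc near 300 nM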
ERAP1 HTS inh = inhibitors of human ERAP1 aminopeptidase | actives 0.15% (n = 340,000) | recombinant ERAP1, Leu-AMC fluorescence, 60 min | inhibition, % at 10.7 µM | Q9NZ08;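 active means mean replicate inhibition of at least 30%, or all replicates individually reaching that 30% level; inactive means mean below 30% and not every replicate reaching it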;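 further: 0% = neutral control wells and 100% = L-leucinethiol positive control wells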
esBAF inh = inhibitors of esBAF chromatin remodeling in mouse ES cells. Bmi1-luciferase knock-in reporter, 24 h; 100% = twice the neutral-well signal. reporter increase, % at 12.5 µM. actives 2% (n = 350,000). AID 602393; in the data active means activation above about 40%; inconclusive means no clear call, values can overlap the other calls;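 further: 0% = median of the plate's neutral control wells and 100% = double that signal; a rise in the Bmi1 reporter signal indicates esBAF inhibition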
MITF act = activators of MITF-driven TRPM1 promoter activity in SK-MEL-5 cells | SK-MEL-5 TRPM1-promoter luciferase, 24 h; % of positive control, neutral wells = 0 | activation, % at 12.5 µM | actives 0.75% (n = 300,000);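 active means mean activation of at least 80% with every replicate also reaching 80%; inconclusive means mean reaches 80% but some replicate falls short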;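 further: 0% = neutral control wells and 100% = parthenolide positive control wells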
Wnt bcat act = activators of Wnt/beta-catenin signaling; Wnt/beta-catenin reporter cell assay, activator, plate reader; activation, % at 9.35 µM; actives 1.2% (n = 300,000); AID 743398; in the data active means activation above about 30%, passing the limit was not always enough; inconclusive means no clear call, values can overlap the other calls;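 further: 0% = neutral control wells and 100% = positive control wells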
The depositor's hits bear a star; ? = inconclusive; / = not tested or not shown; [ ] = dose if it differs, or a comment.

SMILES | Cneo AK release | Env fusion inh | ERAP1 HTS inh | esBAF inh | MITF act | Wnt bcat act
Cn1sc(NC(=O)c2ccc(Cl)cc2)nc1=O | -6 | 2 | 2 | 46* | / | 21
Fc1ccccc1CSc1ccc(-c2ccco2)nn1 | / | -80 | -4 | / | 95* | 11
COC(=O)c1sc(-c2ccc(Cl)cc2)cc1NC(=O)c1ccccc1C(=O)O | / | -4 | -2 | / | / | 19
O=C(NC(=S)Nc1ccccc1)c1cccs1 | 19 | -21 | -4 | 78* | 101* | 29
C[C@H]1CN([C@@H](C)CO)C(=O)c2cccc(NC(=O)Nc3ccccc3)c2O[C@@H]1CN(C)Cc1ccc(Cl)c(Cl)c1 | 0 | 62*[16.7 µM] | 6 | -4 | / | /
COc1ccccc1S(=O)(=O)N[C@@H]1CC[C@@H](CC(=O)NCc2cc(F)cc(F)c2)O[C@@H]1CO | / | / | -2 | / | / | /
COCC#Cc1ccc2c(c1)O[C@@H](CN(C)S(C)(=O)=O)[C@@H](C)CN([C@@H](C)CO)S2(=O)=O | 1 | -7[16.7 µM] | 0 | 3 | / | /
CC(C)c1ccc(OC(=O)c2cccc(S(=O)(=O)N3CCN(C)CC3)c2)cc1 | -1 | 14 | 106* | / | 2 | -2
O=C(O)c1ccccc1-c1ccccc1C(=O)Nc1ccc(-c2nc3cc(Cl)ccc3o2)cc1 | / | -30 | / | / | 0 | 35*
O=C(Nc1nc(-c2ccccc2)cs1)c1cccs1 | -7 | / | / | 62* | 61 | /
O=C(N/N=C/C(Br)=C/c1ccccc1)c1ccccc1F | -5 | -85 | 6 | 51* | 70 | 19
CC(C)C[C@@H]1COCc2cn(nn2)CC[C@@H](Cc2ccccc2)C(=O)N1 | 3 | 11[16.7 µM] | 1 | / | / | /
CCCC(=O)Nc1ccc2c(c1)OC[C@H](C)N(CCc1ccccc1)C[C@H](C)[C@H](OC)CN(C)C2=O | / | / | / | -1 | / | /
COc1ccc(CCNC(=O)c2ccccc2NS(=O)(=O)c2cc(C(=O)O)ccc2OC)cc1 | 0 | -6 | -39 | -3 | -1 | 4
Fc1ccc(N2CCN(Cc3ccccn3)CC2)cc1 | / | -1 | -3 | / | -7 | 40*
C[C@H]1CN([C@@H](C)CO)C(=O)c2cc(C#CCc3ccccc3)cnc2O[C@@H]1CN(C)Cc1cccc(F)c1 | 2 | / | 1 | -5 | / | /
CC(=O)Oc1ccc(/C=C2/CCc3ccccc3C2=O)cc1 | -6 | 3 | 5 | 52* | 75 | 13
COc1cccc(-c2nc(CS(=O)(=O)CC(=O)NCCC(C)C)c(C)o2)c1 | 0 | 28 | 0 | 5 | -7 | 38*
O=C(CC1CC1)Nc1ccc2c(c1)[C@@H]1C[C@@H](CC(=O)N3CCCCC3)O[C@@H](CO)[C@@H]1O2 | 4 | -9[16.7 µM] | -2 | 2 | / | /
O=C(C[C@H]1CC[C@H]2[C@@H](COC[C@H](O)CN2C(=O)Nc2ccc(Cl)c(Cl)c2)O1)NCc1ccc(Cl)cc1 | -8 | / | -2 | 3 | / | /
S=C(NN=C(c1ccccc1)c1ccccn1)N(Cc1ccccn1)Cc1ccccn1 | / | 76* | 1 | / | -81 | -24
C[C@@H](NC(=O)C[C@@H]1CC[C@H](NC(=O)C2CC2)[C@H](CO)O1)c1ccccc1 | -1 | 2[16.7 µM] | 0 | 4 | / | /
CC(C)NC(=O)N(C)C[C@H]1OCCCC[C@@H](C)Oc2ccc(NC(=O)c3ccccc3)cc2C(=O)N([C@@H](C)CO)C[C@@H]1C | 91* | -33[16.7 µM] | 2 | / | / | /
C[C@H](CO)N1C[C@H](C)[C@@H](CN(C)Cc2ccc(Cl)c(Cl)c2)OCCCC[C@H](C)Oc2ccc(N(C)C)cc2C1=O | / | / | -2 | / | / | /
C/C(=N/OC(=O)c1ccccc1Br)c1ccc(C)cc1 | -11 | -15 | 0 | 64* | 44 | 1
Cc1cc(C)c2nc(Nc3nc(CSc4nc5ccccc5[nH]4)cc(=O)[nH]3)nc(C)c2c1 | / | 83* | / | / | -15 | 1
CC(=O)N1[C@H](CO)[C@@H](c2ccccc2)[C@H]1CNC(=O)CN1CCOCC1 | 0 | / | / | 6 | / | /
O=S(=O)(NCC[C@H]1CC[C@H](NS(=O)(=O)c2ccccc2Cl)[C@H](CO)O1)c1ccc(Cl)cc1 | 7 | 58*[16.7 µM] | 0 | 10 | / | /
N/C(=N\c1nc2ccccc2o1)NC(=O)c1ccccc1Br | 6 | -44 | 3 | 80* | 85* | 7

Screening data as filed in PubChem.
